{"source": "paper PMC2857556", "about": "(Cytoskeleton (Hoboken, N.J.), 2010)", "molecules": {"B1": {"name": "profilin: Yeast profilin (Pfy1) purified from E. coli (protein, UniProt P07274 1-126, looked up)", "Profilin": "MSWQAYTDNLIGTGKVDKAVIYSRAGDAVWATSGGLSLQPNEIGEIVQGFDNPAGLQSNGLHIQGQKFMLLRADDRSIYGRHDAEGVVCVRTKQTVIIAHYPPTVQAGEATKIVEQLADYLIGVQY"}, "B2": {"name": "fragment of Srv2/CAP containing the WH2 domain (a.a. 253-373): purified fragment of Srv2/CAP from an earlier study (Mattila et al., 2004) (protein, UniProt P17555 253-373, looked up, fragment)", "chain": "MAQSTKNTGATSSPSPASATAAPAPPPPPPAPPASVFEISNDTPATSSDANKGGIGAVFAELNQGENITKGLKKVDKSQQTHKNPELRQSSTVSSTGSKSGPPPRPKKPSTLKTKRPPRKE"}}, "key": {"[1]": {"test_system": "G-actin", "assay": "Interaction of WH2 peptides with G-actin", "assay_type": "binding"}, "[2]": {"test_system": "F-actin", "assay": "F-actin co-sedimentation", "assay_type": "binding", "details": "co-sedimentation assays, data not shown"}, "[3]": {"test_system": "F-actin", "assay": "Pi release assay of steady state actin filament turnover in the presence of Cof1", "assay_type": "biochemical, rabbit", "details": "8 μM actin, 25°C", "in_short": "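Cof1 and full-length Srv2 were premixed with 2 mM MgCl2, 0.5 mM ATP, 50 mM KCl, 0.2 mM MESG and 0.1 units PNP. Rabbit muscle actin monomers were added to start polymerization. Once the reaction reached steady state, Pi release was read for 15 min. After path-length correction, steady-state slopes were obtained by linear fit.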"}, "[4]": {"test_system": "actin", "assay": "Steady state actin critical concentration", "assay_type": "biochemical", "details": "for steady state critical concentration for actin assembly (Cc): saturating Srv2 or WH2 peptide, actin alone Cc = 0.21"}, "[5]": {"assay": "Fluorescence-monitored urea denaturation", "assay_type": "physicochemical", "in_short": "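Full-length 6xHis-tagged wild type and mutant Srv2 were expressed in E. coli BL21-RP (DE3), purified by IMAC then Superose 6 gel filtration in 20 mM Tris pH 8.0, 50 mM NaCl, 1 mM DTT, and stored at -80°C. Unfolding was followed by fluorescence as a function of urea concentration, with fluorescence normalized.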"}, "[6]": {"test_system": "Cof1-bound ADP-actin monomers", "assay": "Nucleotide exchange on Cof1-bound ADP-actin monomers", "assay_type": "biochemical, rabbit", "in_short": "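Rabbit muscle ADP-actin (2 μM) was kept in G-buffer without ATP (10 mM Tris pH 7.5, 0.2 mM CaCl2, 0.2 mM DTT). It was mixed with 20 mM Tris pH 8.0, 50 mM NaCl, alone or containing Cof1 and/or varying full-length Srv2 (yeast profilin from E. coli where used), then added to ε-ATP. The fluorescence rise at 350/410 nm was monitored for at least 600 s.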"}, "[7]": {"biological_target": "Rabbit skeletal muscle actin, monomeric (G-actin) (rabbit) (UniProt P68135)", "assay": "inhibition of nucleotide exchange on actin"}, "[8]": {"biological_target": "Rabbit skeletal muscle actin, monomeric (G-actin) (rabbit) (UniProt P68135)", "assay": "inhibition of nucleotide exchange on actin", "remark": "listed apart in the source"}, "[9]": {"test_system": "NBD-labeled G-actin", "details": "ref Mattila et al., 2004; cited from earlier work"}}, "note": "Like-named read-outs stand apart in the source and are kept apart here. No end group written: not given here.", "data": [{"molecule": "306-349: WH2 domain-containing peptide of Srv2, a.a. 306-349 (GIGAVFAELNQGENITKGLKKVDKSQQTHKNPELRQSSTVSSTG; UniProt P17555 306-349, looked up, fragment)", "values": [{"measurement": "interaction with G-actin (in words)", "setting": "[1]", "result": "both WH2 peptides interacted with G-actin"}, {"measurement": "binding affinity for F-actin (in words)", "setting": "[2]", "result": "Neither WH2 peptide showed any detectable binding affinity for F-actin"}]}, {"molecule": "Srv2-WT: full-length 6xHis-tagged wild type yeast Srv2/CAP protein purified from E. coli", "values": [{"measurement": "effect on actin turnover (Pi release) (in words)", "setting": "[3]; 4 μM Cof1, 0-500 nM protein", "result": "increased the rate of turnover in a concentration-dependent manner"}, {"measurement": "rate increase of actin turnover (Pi release), peak", "setting": "[3]; 4 μM Cof1, Srv2 0-500 nM, 360 nm (Fig. 8A)", "result": 4, "unit": "fold"}, {"measurement": "steady state critical concentration for actin assembly (Cc)", "setting": "[4]; data not shown", "result": 2.4, "unit": "µM"}, {"measurement": "increase of critical concentration versus actin alone", "setting": "[4]; versus actin alone, data not shown", "result": 10, "unit": "fold"}, {"measurement": "folding / stability by urea denaturation (in words)", "setting": "[5]", "result": "folded correctly"}, {"measurement": "urea concentration of unfolding", "setting": "[5]", "result": "~ 5 M urea"}, {"measurement": "Srv2 concentration of peak effect on nucleotide exchange rate", "setting": "[6]; 2 μM ADP-G-actin, 5 μM Cof1, 25°C (Fig. 7A)", "result": "300 to 400", "unit": "nM"}]}, {"molecule": "Srv2/CAP WH2 peptide (a.a. 295-349), wild type (from UniProt P17555 295-349) (domain or fragment)", "values": [{"measurement": "Kd", "setting": "[7]", "result": 1.4, "unit": "µM"}, {"measurement": "Kd", "setting": "[8]", "result": 1.5, "unit": "µM"}]}, {"molecule": "WH2 peptide: 6xHis-tagged WH2 domain of S. cerevisiae Srv2, a.a. 295-349, purified from E. coli (TPATSSDANKGGIGAVFAELNQGENITKGLKKVDKSQQTHKNPELRQSSTVSSTG; also: 6xHis tag, end not given here)", "values": [{"measurement": "interaction with G-actin (in words)", "setting": "[1]", "result": "both WH2 peptides interacted with G-actin"}, {"measurement": "binding affinity for F-actin (in words)", "setting": "[2]", "result": "Neither WH2 peptide showed any detectable binding affinity for F-actin"}, {"measurement": "effect on steady state critical concentration (in words)", "setting": "[4]; actin + WH2 versus actin alone", "result": "did not alter the steady state critical concentration for actin assembly"}, {"measurement": "steady state critical concentration for actin assembly (Cc)", "setting": "[4]; data not shown", "result": 0.26, "unit": "µM"}]}, {"molecule": "B1", "values": [{"measurement": "effect on nucleotide exchange on Cof1-bound ADP-actin, protein alone (in words)", "setting": "[6]; 2 μM ADP-G-actin, 5 μM Cof1, 50 μM ε-ATP, 25°C", "result": "no detectable activity"}, {"measurement": "effect of profilin on Srv2-WT promotion of nucleotide exchange (in words)", "setting": "[6]; 5 μM yeast profilin with 400 nM full-length Srv2-WT, 5 μM Cof1 (Fig. 7F)", "result": "does not enhance Srv2’s effects"}]}, {"molecule": "B2", "values": [{"measurement": "binding affinity for NBD-labeled G-actin (in words)", "setting": "[9]", "result": "no detectable binding affinity for NBD-labeled G-actin"}]}]}
